Bioassay records (PubChem)
An excerpt weighted towards active compounds, which were near 0.77% of everything screened.
bIAP inh – bovine intestinal alkaline phosphatase inhibitors, primary screen, selectivity assay for TNAP inhibitor project, biochemical, bovine IAP, CDP-star luminescence | inhibition, % at 20 µM | AID 1019, 2008 | 190,000 tested, under 10 active | alkaline phosphatase, intestinal [Bos taurus] | purified bovine IAP, 30 min;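 active = over 50% inhibition of intestinal alkaline phosphatase at 20 µM in the single-dose screen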
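Assay system: bovine IAP enzyme; medium: DEA buffer 100 mM, pH 9.8, with MgCl2 1.0 mM, ZnCl2 0.02 mM; doses: 20 µM single dose; incubation: enzyme reaction for 30 min at room temperature; detection: CDP-star luminescence signal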
hIAP activ – human IAP activators, primary screen, biochemical, luminescence, uHTS | Intestinal-type alkaline phosphatase (Homo sapiens), P09923 | activation factor at 10 µM | purified human IAP, CDP-Star luminescence, 30 min; stronger effect = higher value; 1 = vehicle-only enzyme, 0 = enzyme-free background | 0.16% of 330,000 active;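 active = activation factor of the enzyme at least 2-fold when tested at 20 µM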
Target sequence (P09923 whole entry, looked up): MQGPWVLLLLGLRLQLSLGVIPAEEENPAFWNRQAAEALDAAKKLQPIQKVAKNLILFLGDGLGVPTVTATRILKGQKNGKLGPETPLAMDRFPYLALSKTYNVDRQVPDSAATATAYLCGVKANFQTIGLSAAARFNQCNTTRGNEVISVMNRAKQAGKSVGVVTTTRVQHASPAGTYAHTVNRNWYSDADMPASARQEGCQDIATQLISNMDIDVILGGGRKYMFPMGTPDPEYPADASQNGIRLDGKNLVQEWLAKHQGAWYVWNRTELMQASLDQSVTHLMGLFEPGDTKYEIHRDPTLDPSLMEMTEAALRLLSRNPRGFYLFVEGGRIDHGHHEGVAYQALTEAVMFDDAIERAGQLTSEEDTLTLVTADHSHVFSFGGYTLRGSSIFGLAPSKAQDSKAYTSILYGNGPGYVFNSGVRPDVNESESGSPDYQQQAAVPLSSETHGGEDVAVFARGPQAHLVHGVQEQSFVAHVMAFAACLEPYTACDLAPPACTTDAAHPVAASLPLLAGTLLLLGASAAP
bIAP activator – bovine intestinal alkaline phosphatase activators, primary screen, biochemical, bovine IAP, CDP-star luminescence; alkaline phosphatase, intestinal [Bos taurus]; purified bovine IAP, 30 min; stronger effect = higher value; fold of DMSO-control signal, blank-subtracted; activation factor at 20 µM; 0.17% of 200,000 active;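 active = activation factor of 2 or more at 20 µM, a signal rise over negative controls twice the positive control's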
hIAP inh – human IAP inhibitors, primary screen, biochemical, luminescence, uHTS; inhibition, % at 10 µM; purified IAP, CDP-Star luminescence, 30 min; 0.12% of 330,000 active; Intestinal-type alkaline phosphatase (Homo sapiens), P09923; AID 2544, 2010;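 active = inhibition reaching a set limit with compound at 10 µM in the primary screen, cut at about 35% in these data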
mIAP block – inhibitors of mouse IAP, primary screen, biochemical, luminescence, uHTS; 0.2% of 330,000 active; AID 2806, 2010; intestinal alkaline phosphatase [Mus musculus]; purified mouse IAP, CDP-Star luminescence, 30 min; inhibition, % at 10 µM;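 active = inhibition of at least 40% at 10 µM in the primary screen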
mIAP activ – activators of mouse IAP, primary screen, biochemical, luminescence, uHTS; intestinal alkaline phosphatase [Mus musculus]; muIAP, CDP-Star luminescence, 30 min; stronger effect = higher value; 1 = vehicle-only enzyme signal, 0 = enzyme-free wells; 0.24% of 330,000 active; activation factor at 10 µM; AID 2805, 2010;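 active = activation factor of at least 2 at 20 µM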
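System: mouse IAP enzyme. Reagent: CDP-Star chemiluminescent phosphatase substrate. Benchmarks: DMSO wells, no-enzyme wells. Times: 30 min enzyme-substrate-compound incubation at room temperature. Detection: luminescence from enzymatic CDP-Star hydrolysis. Doses: test compounds delivered from DMSO solution.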
mIAP inh conf – inhibitors of mouse IAP, confirmation, biochemical, luminescence, single concentration; inhibition, % at 10 µM; shares compounds with mIAP block; purified mouse IAP, CDP-Star luminescence, 30 min; AID 434971, 2010; 4.7% of 11,000 active;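 active = inhibition of at least 40% at 10 µM in either of the two replicates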
Hits are given with their value; i = inactive; nt = not tested or not shown.

SMILES	bIAP inh	hIAP activ	bIAP activator	hIAP inh	mIAP block	mIAP activ	mIAP inh conf
O=C(Nc1ccc(F)cc1)Nc1ccc(S(=O)(=O)N2CCCC2)cc1	nt	i	nt	i	i	i	nt
CS(=O)(=O)c1ccc(C(=O)Nc2nc(-c3ccco3)c(-c3ccco3)s2)cc1	nt	i	nt	i	60	i	70
O=C(COC(=O)COc1ccccc1)Nc1ncc([N+](=O)[O-])s1	nt	i	nt	i	63	i	69
CC(=O)Nc1csc2ccccc12	i	i	i	i	i	i	nt
Nc1ncc2c(n1)-c1ccoc1CC2	nt	i	nt	i	41.0	i	56.2
CC(=O)Nc1ccc(Nc2ncnc3c2cnn3-c2ccccc2)cc1	i	i	i	i	i	i	nt
O=C(Nc1ccc(C(=O)N2CCCCC2)cc1)Nc1cccc(Cl)c1	nt	i	nt	i	i	2.71	i
COc1cc(C[C@@H](C)[C@@H](C)Cc2ccc(O)c(OC)c2)ccc1O	nt	i	nt	i	i	i	nt
COc1cc(OC)cc(C(=O)NC(=S)N(Cc2ccccc2)C(C)C)c1	nt	i	nt	i	i	i	nt
O=C(CCCCCN1C(=O)[C@@H]2Cc3ccccc3CN2C1=O)Nc1ccccc1F	nt	i	nt	i	i	i	nt
CCOc1ccc(NS(=O)(=O)c2ccc3c(c2)CCN3C(C)=O)cc1	nt	i	nt	i	i	i	nt
COC(=O)N/N=C/c1ccc([N+](=O)[O-])o1	i	i	i	i	i	i	nt
N#C/C(=C\c1ccc(O)c(O)c1)C(=O)N1CCCC1	i	i	i	i	i	i	nt
S=c1[nH]nc(COc2ccccc2)n1/N=C/C=C/c1ccco1	nt	i	nt	i	51	i	58
O=C(CS(=O)(=O)Cc1ccccc1)Nc1ccc(S(=O)(=O)N2CCOCC2)cc1	i	i	i	i	i	i	nt
Cc1ccccc1NC(=S)NCCC(c1ccccc1)c1ccccc1	i	i	i	i	i	3.69	i
Cc1ccc(S(=O)(=O)N2CCC(C(=O)Nc3ccc(S(=O)(=O)N4CCCC4)cc3)CC2)cc1C	nt	i	nt	i	i	2.15	i
O=C(CNC(=O)c1ccccc1)Oc1cccc(Cl)c1	nt	i	nt	i	i	i	nt
CC(=O)O[C@H]1[C@H](O)[C@H](Oc2c(O)c(C)c3c4c2[C@@H](C)CC[C@@H]4[C@@H](C)C[C@H]3C=C(C)C)O[C@@H](C)[C@H]1O	nt	i	nt	i	i	i	nt
S=C(NCCC(c1ccccc1)c1ccccc1)Nc1cccc(Cl)c1	i	i	i	i	i	4.05	i
O=C(Nc1ccccc1)Nc1cccc(Cl)c1	i	i	i	i	i	2.76	i
O=C1/C(=C/C=C/c2ccco2)SC(=S)N1NS(=O)(=O)c1ccccc1	nt	i	nt	i	83.7	i	91.2
S=C(NCc1ccccn1)Nc1cccc(Cl)c1	i	i	i	i	i	i	nt
Cc1noc(C)c1S(=O)(=O)Nc1ccc2c(c1)CC(=O)N([C@H](C)CO)C[C@H](C)[C@H](CN(C)S(=O)(=O)c1ccc(F)cc1)O2	nt	i	nt	i	i	i	nt
O=C(NC1CCCCC1)Oc1cc2oc(=O)sc2cc1Br	nt	i	nt	i	60.4	i	80.6
SMILES	bIAP inh	hIAP activ	bIAP activator	hIAP inh	mIAP block	mIAP activ	mIAP inh conf
C=C(C)c1cccc(C(C)(C)NC(=O)NC(c2ccccc2)c2ccc(OC)cc2)c1 (stereo not drawn)	i	i	i	i	i	12	i
COc1cccc(-c2csc(NC(=O)Nc3ccccc3)n2)c1	nt	i	nt	i	i	3.21	i
N#CC1=C(N)n2c(s/c(=C\c3ccco3)c2=O)=C(C#N)C1c1ccco1 (stereo not drawn)	i	i	i	i	68	i	88
Cc1cc(/C=C2\SC(=S)NC2=O)c(C)n1-c1ccc(O)cc1	nt	i	nt	i	72.7	i	70.8
O=C(Nc1cccc(Cl)c1)Nc1ccc2c(c1)OCO2	i	i	i	i	i	2.62	i
O=C(COC(=O)CCc1c[nH]c2ccccc12)Nc1ccccc1C(F)(F)F	nt	i	nt	i	i	i	nt
CCCCOc1ccc(C(=O)NNC(=S)NC(=O)CC)cc1	i	nt	i	nt	nt	nt	nt
O=C1/C(=C/c2ccc(O)c([N+](=O)[O-])c2)SC(=S)N1Cc1ccccc1	i	i	i	i	i	i	nt
O=C(CN1CCN(C(=O)C2CCN(C(=O)/C=C/c3ccccc3)CC2)CC1)Nc1ccccc1Cl	nt	i	nt	i	i	i	nt
NS(=O)(=O)c1cccc(C(=O)NC2CCSc3ccccc32)c1 (stereo not drawn)	nt	i	nt	i	i	i	nt
COc1ccc(CN2CC[C@H]3C=CC[C@@H](C(=O)Nc4ccc(Cl)c(C(F)(F)F)c4)[C@H]3C2=O)cc1OC	nt	i	nt	i	i	2.1	i
CCc1ccccc1NC(=O)CSc1nc2n[nH]c(C)c2c(=N)n1-c1ccc(OC)cc1	i	nt	i	nt	nt	nt	nt
COc1ccc(S(=O)(=O)N2CCC(O)(c3cccnc3)CC2)cc1OC	i	i	i	i	i	i	nt
Cc1ccc(C2CC(=O)N3CN(c4ccc(Br)cc4)CSC3=C2C#N)o1 (stereo not drawn)	i	i	i	i	61	i	63
O=C(N/N=C/c1ccc(O)c(O)c1)N/N=C/c1ccc(O)c(O)c1	nt	i	nt	i	48.6	i	71.6
O=c1c2c(O)cc(O)cc2oc2c(O)ccc(O[C@H]3O[C@@H](CO)[C@H](O)[C@@H](O)[C@@H]3O)c12	nt	i	nt	i	i	i	nt
CCC(CO)Oc1cc(NC(=O)c2ccc([N+](=O)[O-])cc2)c2ncn(C(C)C)c2c1 (stereo not drawn)	nt	i	nt	i	i	i	nt
Cc1ccc(S(=O)(=O)N(C)C[C@@H]2Oc3ccc(NC(=O)Nc4cccc5ccccc45)cc3C(=O)N([C@H](C)CO)C[C@H]2C)cc1	nt	i	nt	i	i	3.25	i
Cc1ccc(NC(=O)CCNS(=O)(=O)c2ccc3[nH]c(=O)oc3c2)c(Cl)c1	nt	i	nt	i	58.7	i	62.2
COc1ccc(CCN2C(=O)/C(=C\c3ccco3)SC2=S)cc1OC	i	i	i	i	42	i	45
O=c1oc(-c2ccc(O)c(O)c2)cc2cccc(O)c12	nt	i	nt	i	i	i	nt
CC(C)C(C(=O)O)N1C(=O)/C(=C/c2cccn2C)SC1=S (stereo not drawn)	i	nt	i	nt	nt	nt	nt
CC(C)(C)C(=O)N1CCC(O)(CS(=O)(=O)Cc2ccccc2)CC1	i	i	i	i	i	i	nt
CC(=O)Oc1cc2cccc(OC(C)=O)c(=O)c2c(OC(C)=O)c1OC(C)=O	i	i	i	i	45	i	49
O=C(O)CC(C(=O)Nc1ccc(Cl)cc1)N1CCCCCC1 (stereo not drawn)	nt	i	nt	i	i	i	nt
O=C(C1CCOCC1)N1CCCC(N2CCN(c3cccc(C(F)(F)F)c3)CC2)C1 (stereo not drawn)	nt	i	nt	i	i	i	nt
